Data from ChEMBL document CHEMBL4196090, “Design, synthesis and biological evaluation of piperazinyl-β-carbolinederivatives as anti-leishmanial agents” (Eur J Med Chem, 2018).

Key:
[1] = Cytotoxicity against human HeLa cells after 65 hrs by alamar blue assay; format: cell-based
Procedure, shortened: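 HeLa cells first screened at 500 µM. Active compounds then tested for CC50: cells seeded at 2 × 10^4/well, exposed to compound 65 h, then Alamar Blue added for a further 5 h.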

Leishmania infantum [2] = assay: Antileishmanial activity against Leishmania infantum JPCM5 MCAN/ES/98/LLM-87 promastigotes after 72 hrs by alamar blue assay; format: functional, organism-based; details: MCAN/ES/98/LLM-87, 72 h
Procedure, shortened: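 L. infantum JPCM5 promastigotes grown at 26 °C in HOMEM. Exposed to serial compound dilutions for 72 h, then Alamar blue read-out to give EC50.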

Leishmania infantum [3] = assay: Antileishmanial activity against Leishmania infantum JPCM5 MCAN/ES/98/LLM-87 axenic amastigotes after 72 hrs by alamar blue assay; format: functional, organism-based; details: MCAN/ES/98/LLM-87, 72 h
Procedure, shortened: (§1)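 Axenic amastigotes (L. donovani LdBOB; L. infantum clone JPCM5, grown at 26 °C in HOMEM) incubated 72 h with compounds. Viability read by Alamar blue; EC50 determined.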

[4] = Selectivity index, ratio of CC50 for human HeLa cells to EC50 for Leishmania infantum JPCM5 MCAN/ES/98/LLM-87 promastigotes; format: toxicity; details: read-out: Ratio CC50/EC50
Procedure, shortened: (§2)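 Selectivity index computed as CC50 (HeLa, Alamar blue) divided by EC50 for the respective parasite stage.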

[5] = Selectivity index, ratio of CC50 for human HeLa cells to EC50 for Leishmania infantum JPCM5 MCAN/ES/98/LLM-87 axenic amastigotes; format: toxicity; details: read-out: Ratio CC50/EC50; procedure, shortened: as §2
Leishmania donovani [6] = assay: Antileishmanial activity against Leishmania donovani promastigotes after 72 hrs by alamar blue assay; format: functional, organism-based
Procedure, shortened: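 L. donovani promastigotes grown at 26 °C in M199 plus 10% heat-inactivated FCS. Exposed to serial compound dilutions for 72 h, then Alamar blue read-out to give EC50.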

Leishmania donovani [7] = assay: Antileishmanial activity against Leishmania donovani LdBOB axenic amastigotes after 72 hrs by alamar blue assay; format: functional, organism-based; procedure, shortened: as §1
Leishmania donovani [8] = assay: Antileishmanial activity against Leishmania donovani LdBOB amastigotes infected in human THP1 cells after 72 hrs by Giemsa staining based microscopic method; format: functional, organism-based; details: THP-1, 72 h
Procedure, shortened: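 THP-1 cells, kept in MEM plus 10% FBS, plated at 20,000/well with 10 nM PMA, 37 °C, 5% CO2, 75 h. Washed in PBS with 1 mM CaCl2, 0.5 mM MgCl2, 0.1% BSA. Infected with axenic LdBOB amastigotes at MOI 5 for 18 h, washed, serial compound dilutions for 72 h. Methanol fixation, Giemsa stain, ~200 macrophages/well counted. % infection vs untreated control (100%) gives EC50.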

[9] = Selectivity index, ratio of CC50 for human HeLa cells to EC50 for Leishmania donovani promastigotes; format: toxicity; details: read-out: Ratio CC50/EC50; procedure, shortened: as §2
[10] = Selectivity index, ratio of CC50 for human HeLa cells to EC50 for Leishmania donovani LdBOB axenic amastigotes; format: toxicity; details: read-out: Ratio CC50/EC50; procedure, shortened: as §2
[11] = Selectivity index, ratio of CC50 for human HeLa cells to EC50 for Leishmania donovani LdBOB amastigotes infected in human THP1 cells; format: toxicity, cell-based; details: read-out: Ratio CC50/EC50; procedure, shortened: as §2
Leishmania infantum [12] = assay: Selectivity ratio of EC50 for antileishmanial activity against Leishmania infantum JPCM5 MCAN/ES/98/LLM-87 promastigotes to EC50 for antileishmanial activity against Leishmania infantum JPCM5 MCAN/ES/98/LLM-87 amastigotes; format: functional
Leishmania infantum [13] = assay: Potency index, ratio of pentamidine EC50 to compound EC50 for antileishmanial activity against Leishmania infantum JPCM5 MCAN/ES/98/LLM-87 promastigotes; format: functional
Leishmania infantum [14] = assay: Potency index, ratio of miltefosine EC50 to compound EC50 for antileishmanial activity against Leishmania infantum JPCM5 MCAN/ES/98/LLM-87 promastigotes; format: functional

EC50 (Leishmania donovani [8]) [µM] | Compound | CC50 at 65 h [1] [µM] | EC50 (Leishmania infantum [2]) [µM] | EC50 (Leishmania infantum [3]) [µM] | selectivity ratio [4] | selectivity ratio [5] | EC50 (Leishmania donovani [6]) [µM] | EC50 (Leishmania donovani [7]) [µM] | selectivity ratio [9] | selectivity ratio [10] | selectivity ratio [11] | Ratio EC50 (Leishmania infantum [12]) | Ratio EC50 (Leishmania infantum [13]) | Ratio EC50 (Leishmania infantum [14])
6.4 | O=C(c1cc2c([nH]c3ccccc32)c(-c2ccccc2)n1)N1CCN(c2cccc(Cl)c2Cl)CC1 | > 500 | 10.7 | 2.9 | > 46.7 | > 172 | 6.95 | 5.7 | > 71.9 | > 87.7 | > 78.1 | 2 - 5 |  | 
 | O=C(c1cc2c([nH]c3ccccc32)c(-c2ccccc2)n1)N1CCN(c2ccncc2)CC1 | 78.7 | 66.7 |  | 1.2 |  | 68.5 |  | 1.2 |  |  |  |  | 
6.8 | O=C(c1cc2c([nH]c3ccccc32)c(-c2ccccc2)n1)N1CCN(c2cccc(Cl)c2)CC1 | 18.4 | 15.9 | 3.3 | 1.2 | 5.6 | 13.2 | 10.2 | 1.4 | 1.8 | 2.7 |  |  | 
 | O=C(c1cc2c([nH]c3ccccc32)c(-c2ccccc2)n1)N1CCN(c2ccc(Cl)cc2)CC1 | > 500 | 33 |  | > 15.2 |  | 38.6 |  | > 12.9 |  |  |  |  | 
8.5 | O=C(c1cc2c([nH]c3ccccc32)c(-c2ccccc2)n1)N1CCN(c2ccccc2Cl)CC1 | > 500 | 15.7 | 12.2 | > 31.8 | > 41 | 6.98 | 5.8 | > 71.6 | > 86.2 | > 58.8 |  |  | 
9.6 | Cc1ccccc1N1CCN(C(=O)c2cc3c([nH]c4ccccc43)c(-c3ccccc3)n2)CC1 | > 500 | 36.2 |  | > 13.8 |  | 12.6 | 6 | > 39.7 | > 83.3 | > 52.1 |  |  | 
5.7 | Cc1ccc(N2CCN(C(=O)c3cc4c([nH]c5ccccc54)c(-c4ccccc4)n3)CC2)cc1 | > 500 | 9.63 | 6.2 | > 51.9 | > 80.6 | 4.91 | 3.3 | > 102 | > 152 | > 87.7 | 2 - 5 |  | 
9.2 | COc1ccc(N2CCN(C(=O)c3cc4c([nH]c5ccccc54)c(-c4ccccc4)n3)CC2)cc1 | > 500 | 9.07 | 5.2 | > 55.1 | > 96.2 | 6.32 | 2.8 | > 79.1 | > 179 | > 54.4 | 2 - 5 |  | 
21.5 | O=C(c1cc2c([nH]c3ccccc32)c(-c2ccccc2)n1)N1CCN(c2ccc([N+](=O)[O-])cc2)CC1 | > 500 | 19.8 | 24.8 | > 25.5 | > 20.2 | 12.8 | 11.8 | > 39.1 | > 42.4 | > 23.3 |  |  | 
7.3 | O=C(c1cc2c([nH]c3ccccc32)c(-c2ccccc2)n1)N1CCN(c2ccccc2)CC1 | 38.1 | 12.5 | 4.5 | 3 | 8.5 | 16.3 | 12.5 | 2.3 | 3 | 5.2 |  |  | 
8 | COc1ccccc1N1CCN(C(=O)c2cc3c([nH]c4ccccc43)c(-c3ccccc3)n2)CC1 | 205 | 3.35 | 4.9 | 61.1 | 41.8 | 3.49 | 2.3 | 58.7 | 89 | 25.6 | 2 - 5 | 4 | 4
8.8 | O=C(c1cc2c([nH]c3ccccc32)c(-c2ccccc2)n1)N1CCN(Cc2ccccc2)CC1 | 28.9 | 24.3 |  | 1.2 |  | 16.4 | 12.6 | 1.8 | 2.3 | 3.3 |  |  | 
22.3 | O=C(c1cc2c([nH]c3ccccc32)c(-c2ccccc2)n1)N1CCN(c2ccc(F)cc2)CC1 | > 500 | 14.1 | 11.3 | > 35.5 | > 44.2 | 17.5 | 12.6 | > 28.6 | > 39.7 | > 22.4 |  |  | 
11.9 | O=C(c1cc2c([nH]c3ccccc32)c(-c2ccccc2)n1)N1CCN(c2ccccn2)CC1 | > 500 | 34 |  | > 14.7 |  | 7.5 | 5.1 | > 66.7 | > 98 | > 42 |  |  | 
4 | O=C(c1cc2c([nH]c3ccccc32)c(-c2ccccc2)n1)N1CCN(c2ccccc2F)CC1 | > 500 | 14.9 | 9.4 | > 33.6 | > 53.2 | 3.47 | 2.8 | > 144 | > 179 | > 125 |  |  | 
6.4 | CCCCCCCCCCCCCCCCOP(=O)([O-])OCC[N+](C)(C)C [MILTEFOSINE] |  | 12.6 | 4.8 |  |  | 3.12 | 2.8 |  |  |  |  |  | 
6.9 | COc1cccc(N2CCN(C(=O)c3cc4c([nH]c5ccccc54)c(-c4ccccc4)n3)CC2)c1 | 205 | 2.89 | 2.8 | 71 | 73.3 | 4.85 | 1.9 | 42.3 | 108 | 29.7 | 2 - 5 | 4 | 4
23.7 | N=C(N)c1ccc(OCCCCCOc2ccc(C(=N)N)cc2)cc1 [PENTAMIDINE] |  | 8.31 | 2.7 |  |  | 6.4 | 1.6 |  |  |  |  |  | 
